Source: ChEMBL document CHEMBL4706590, “Design and characterization of cereblon-mediated androgen receptor proteolysis-targeting chimeras” (Eur J Med Chem, 2020)

Experiments:
[1] = biological target: T1, Protein cereblon/Androgen receptor (Homo sapiens, UniProt P10275+Q96SW2); assay: Protac activity at CRBN/AR in human LNCaP cells assessed as AR degradation at 1 uM by Western blotting analysis relative to control; type: cell-based
Method in brief: (§1)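 LNCaP (IMDM) or 22RV1 (RPMI 1640) cells with 10% FBS at 37 °C, 5% CO2, treated with DMSO vehicle as control. Cells lysed in RIPA buffer (50 mM Tris-HCl pH 7.5, 150 mM NaCl, 1% Triton X-100, 0.1% SDS, 0.5% deoxycholate, protease inhibitors). Protein quantified by Bradford assay. Immunoblotted for AR with tubulin as loading control, HRP chemiluminescence detection.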

VCaP = assay: Antiproliferative activity against human VCaP cells assessed as reduction in cell viability after 6 days by CellTiter-Glo assay; type: functional; conditions: 144 h, time 6 day
Method in brief: (§2)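 LNCaP seeded at 1.5 × 10³ and VCaP at 4 × 10³ cells per well in 96-well plates. Cells grown in IMDM with 10% FBS and antibiotic-antimycotic at 37 °C, 5% CO2, with DMSO as vehicle. IC50 from nonlinear regression of log(inhibitor) versus response.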

LNCaP = assay: Antiproliferative activity against human LNCaP cells assessed as reduction in cell viability after 6 days by CellTiter-Glo assay; type: functional; conditions: 144 h, time 6 day; method in brief: as §2
[2] = biological target: T1, Protein cereblon/Androgen receptor; assay: Protac activity at CRBN/AR in human LNCaP cells assessed as AR degradation at 0.1 uM by western blotting analysis relative to control; type: cell-based; method in brief: as §1
[3] = Metabolic stability in mouse liver microsomes assessed as compound remaining at 1 uM after 30 mins in presence of NADPH-regenerating system; type: ADME, Microsome; conditions: read-out: Stabilty
Method in brief: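 Mouse liver microsomes at 0.5 mg protein/mL in 100 mM PBS, pH 7.4. Reaction started with NADPH-regenerating solution (1.3 mM NADP+, 3.3 mM glucose-6-phosphate, 0.4 U/mL G6PDH, 3.3 mM MgCl2). Incubated 30 min at 37 °C, stopped with ice-cold acetonitrile, centrifuged. Percent remaining reported as mean ± SD, n = 3.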

[4] = biological target: T1, Protein cereblon/Androgen receptor; assay: Protac activity at CRBN/AR in human LNCaP cells assessed as AR degradation at 10 uM by Western blotting analysis relative to control; type: cell-based; method in brief: as §1

T1 sequence (P10275 whole entry, looked up): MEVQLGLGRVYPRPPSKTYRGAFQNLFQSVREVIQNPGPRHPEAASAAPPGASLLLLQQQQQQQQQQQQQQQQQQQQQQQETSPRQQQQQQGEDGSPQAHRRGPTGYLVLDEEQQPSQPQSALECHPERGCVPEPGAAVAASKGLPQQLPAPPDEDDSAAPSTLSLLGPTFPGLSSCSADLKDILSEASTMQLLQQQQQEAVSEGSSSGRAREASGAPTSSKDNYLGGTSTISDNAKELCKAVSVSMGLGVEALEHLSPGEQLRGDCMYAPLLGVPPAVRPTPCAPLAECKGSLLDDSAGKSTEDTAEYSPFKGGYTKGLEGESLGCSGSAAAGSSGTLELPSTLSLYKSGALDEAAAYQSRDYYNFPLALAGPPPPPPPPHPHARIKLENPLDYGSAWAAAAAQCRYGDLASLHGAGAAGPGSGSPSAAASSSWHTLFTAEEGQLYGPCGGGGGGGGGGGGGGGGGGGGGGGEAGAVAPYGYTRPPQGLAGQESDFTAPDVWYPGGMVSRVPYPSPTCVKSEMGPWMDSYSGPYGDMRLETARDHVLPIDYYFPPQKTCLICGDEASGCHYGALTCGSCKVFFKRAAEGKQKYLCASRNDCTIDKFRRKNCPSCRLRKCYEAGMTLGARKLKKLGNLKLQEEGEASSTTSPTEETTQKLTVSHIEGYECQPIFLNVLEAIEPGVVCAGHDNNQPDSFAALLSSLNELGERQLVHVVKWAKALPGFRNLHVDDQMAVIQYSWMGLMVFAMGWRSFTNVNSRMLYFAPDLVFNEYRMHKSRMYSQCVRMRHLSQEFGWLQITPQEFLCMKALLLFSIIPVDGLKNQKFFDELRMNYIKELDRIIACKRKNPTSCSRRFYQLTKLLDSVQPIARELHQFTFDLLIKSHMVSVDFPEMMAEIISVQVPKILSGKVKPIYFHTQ
T1 sequence (Q96SW2 whole entry, looked up): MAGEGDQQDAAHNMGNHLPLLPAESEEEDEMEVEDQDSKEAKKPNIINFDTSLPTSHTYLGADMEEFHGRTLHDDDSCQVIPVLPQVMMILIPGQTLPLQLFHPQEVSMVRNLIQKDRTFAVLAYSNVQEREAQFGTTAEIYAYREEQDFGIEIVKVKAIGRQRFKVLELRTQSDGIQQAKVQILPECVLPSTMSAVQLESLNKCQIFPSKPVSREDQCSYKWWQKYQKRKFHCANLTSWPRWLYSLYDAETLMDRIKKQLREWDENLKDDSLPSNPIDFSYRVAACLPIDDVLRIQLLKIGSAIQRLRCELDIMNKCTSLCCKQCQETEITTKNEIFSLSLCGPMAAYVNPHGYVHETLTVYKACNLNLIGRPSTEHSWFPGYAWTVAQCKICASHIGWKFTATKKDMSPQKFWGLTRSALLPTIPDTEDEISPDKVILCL

Row | SMILES | Activity [1] | CC50 (VCaP) | CC50 (LNCaP) | Activity [2] | remaining at 0.5 h, 1 µM [3] | Activity [4]
1 | CC1(C)[C@H](NC(=O)c2ccc(N3CCN(CCC4CCN(C(=O)COc5ccc6nnn(C7CCC(=O)NC7=O)c(=O)c6c5)CC4)CC3)cc2)C(C)(C)[C@H]1Oc1ccc(C#N)c(Cl)c1 (stereo partly drawn) | 50% | 46 nM | 3180 nM | 0% | 2.98% | 82%
2 | CC1(C)[C@H](NC(=O)c2ccc(N3CCN(C4CC5(CCN(C(=O)CNc6ccc7nnn(C8CCC(=O)NC8=O)c(=O)c7c6)CC5)C4)CC3)cc2)C(C)(C)[C@H]1Oc1ccc(C#N)c(Cl)c1 (stereo partly drawn) | 77% | 54 nM | 208 nM | 61% | 85.5% | 39%
3 | CC1(C)[C@H](NC(=O)c2ccc(N3CCN(CCC4CCN(C(=O)CNc5ccc6nnn(C7CCC(=O)NC7=O)c(=O)c6c5)CC4)CC3)cc2)C(C)(C)[C@H]1Oc1ccc(C#N)c(Cl)c1 (stereo partly drawn) | 87% | 107 nM | 1090 nM | 7% | 0.56% | 83%
4 | CC1(C)[C@H](NC(=O)c2ccc(N3CCN(CC4CCN(c5ccc6nnn(C7CCC(=O)NC7=O)c(=O)c6c5)CC4)CC3)cc2)C(C)(C)[C@H]1Oc1ccc(C#N)c(Cl)c1 (stereo partly drawn) | 91% | 81 nM | 259 nM | 79% | 71.7% | 95%
5 | CC1(C)[C@H](NC(=O)c2ccc(N3CCN(CCOC4CCN(C(=O)CNc5ccc6nnn(C7CCC(=O)NC7=O)c(=O)c6c5)CC4)CC3)cc2)C(C)(C)[C@H]1Oc1ccc(C#N)c(Cl)c1 (stereo partly drawn) | 95% | 57 nM | 852 nM | 77% | 31.2% | 88%
6 | CC1(C)[C@H](NC(=O)c2ccc(N3CCN(CC4CCN(C(=O)C5CCN(c6ccc7nnn(C8CCC(=O)NC8=O)c(=O)c7c6)CC5)CC4)CC3)cc2)C(C)(C)[C@H]1Oc1ccc(C#N)c(Cl)c1 (stereo partly drawn) | 89% | 45 nM | 108 nM | 90% | 74.3% | 94%
7 | CC1(C)[C@H](NC(=O)c2ccc(N3CCN(C4CC5(CCN(C(=O)COc6ccc7nnn(C8CCC(=O)NC8=O)c(=O)c7c6)CC5)C4)CC3)cc2)C(C)(C)[C@H]1Oc1ccc(C#N)c(Cl)c1 (stereo partly drawn) | 77% | 76 nM | 196 nM | 60% | 62.8% | 79%
8 | CC1(C)[C@H](NC(=O)c2ccc(N3CCN(CCC4CCN(C(=O)C5CCN(c6ccc7nnn(C8CCC(=O)NC8=O)c(=O)c7c6)CC5)CC4)CC3)cc2)C(C)(C)[C@H]1Oc1ccc(C#N)c(Cl)c1 (stereo partly drawn) | 93% | 52 nM | 316 nM | 77% | 93.7% | 99%
